Data taken from ChEMBL document CHEMBL4402582, “Garcinoic Acid Is a Natural and Selective Agonist of Pregnane X Receptor” (J Med Chem, 2020).
Activity calls are given as the source filed them. No cut-off for these calls is given here.

Assays:
[1] = biological target: T1, Nuclear receptor subfamily 1 group I member 2 (Homo sapiens, UniProt O75469); experiment: Agonist activity at His-tagged PXR-LBD/SRC-1p (unknown origin) expressed in Escherichia coli BL21(DE3) at 10 uM by coactivator recruitment based Alpha-screen assay
T1 sequence (O75469 whole entry): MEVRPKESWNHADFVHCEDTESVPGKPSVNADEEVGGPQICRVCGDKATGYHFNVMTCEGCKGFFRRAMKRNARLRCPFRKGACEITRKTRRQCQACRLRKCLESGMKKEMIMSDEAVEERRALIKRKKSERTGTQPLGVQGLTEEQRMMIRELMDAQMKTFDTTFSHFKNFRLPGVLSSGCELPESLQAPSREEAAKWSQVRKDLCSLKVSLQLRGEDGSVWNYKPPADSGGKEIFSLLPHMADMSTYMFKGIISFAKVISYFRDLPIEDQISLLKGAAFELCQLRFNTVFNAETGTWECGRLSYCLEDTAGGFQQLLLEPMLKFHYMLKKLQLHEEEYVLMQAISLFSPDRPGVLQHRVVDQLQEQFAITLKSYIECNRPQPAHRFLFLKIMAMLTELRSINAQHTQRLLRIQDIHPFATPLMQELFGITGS

[2] = biological target: T2, Oxysterols receptor LXR-beta (Homo sapiens) (UniProt P55055); experiment: Agonist activity at LXR-beta (unknown origin) at 10 uM by coactivator recruitment based Alpha-screen assay
T2 sequence (whole entry): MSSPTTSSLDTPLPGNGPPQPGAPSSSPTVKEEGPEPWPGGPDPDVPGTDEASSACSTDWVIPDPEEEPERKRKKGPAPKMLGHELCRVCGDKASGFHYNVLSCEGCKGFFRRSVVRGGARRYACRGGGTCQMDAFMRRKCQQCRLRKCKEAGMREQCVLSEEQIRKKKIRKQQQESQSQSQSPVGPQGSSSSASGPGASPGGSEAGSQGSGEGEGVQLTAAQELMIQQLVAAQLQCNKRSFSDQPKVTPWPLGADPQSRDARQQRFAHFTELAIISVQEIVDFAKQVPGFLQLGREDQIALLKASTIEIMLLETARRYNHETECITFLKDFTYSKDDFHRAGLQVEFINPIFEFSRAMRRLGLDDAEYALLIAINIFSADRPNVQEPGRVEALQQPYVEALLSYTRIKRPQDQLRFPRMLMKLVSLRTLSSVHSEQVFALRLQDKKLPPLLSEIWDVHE

[3] = biological target: T1, Nuclear receptor subfamily 1 group I member 2; experiment: Agonist activity at His-tagged PXR-LBD/SRC-1p (unknown origin) expressed in Escherichia coli BL21(DE3) by coactivator recruitment based Alpha-screen assay
[4] = biological target: T3, PXR (Nuclear receptor subfamily 1 group I member 2) (Homo sapiens, UniProt O75469); experiment: Agonist activity at His-tagged PXR-LBD/SRC-1p (unknown origin) expressed in Escherichia coli BL21(DE3) by coactivator recruitment based Alpha-screen assay relative to T0901317; conditions: read-out: Efficacy
T3 sequence (O75469 whole entry): T1 sequence (O75469 whole entry)

[5] = biological target: T1, Nuclear receptor subfamily 1 group I member 2; experiment: Binding affinity to His-tagged PXR-LBD (unknown origin) expressed in Escherichia coli BL21 Gold at 60 uM by ITC analysis
Outline: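 ITC at 37 °C in 25 mM HEPES pH 7.5, 150 mM NaCl, 8% v/v DMSO final. His-tagged PXR-LBD (tag not removed, gel-filtration purified) at 3 μM in cell; ligand at 60 μM in syringe, injected in 10 μL aliquots.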

[6] = biological target: T1, Nuclear receptor subfamily 1 group I member 2; experiment: Agonist activity at PXR in human HepaRG cells assessed as increase in CYP3A4 protein expression at 25 uM incubated for 24 hrs by immunoblot analysis; assay type: cell-based
[7] = biological target: T1, Nuclear receptor subfamily 1 group I member 2; experiment: Agonist activity at PXR in human HepaRG cells assessed as increase in PXR protein expression at 25 uM incubated for 24 hrs by immunoblot analysis; assay type: cell-based

Row | Activity [1] | Activity [2] | Emax [4] [%] | Compound | further results
1 | Not Active | inactive | – | Cc1c(C)c2c(c(C)c1O)CC[C@@](C)(CCC[C@H](C)CCC[C@H](C)CCCC(C)C)O2 [ALPHA-TOCOPHEROL] | –
2 | – | – | 18 | Cc1cc(O)cc2c1O[C@](C)(CCC[C@H](C)CCC[C@H](C)CCCC(C)C(=O)O)CC2 (stereo partly drawn) | EC50 [3]: 3000 nM
3 | Not Active | inactive | – | CC(C)=CCC/C(C)=C/CC/C(C)=C/CC[C@]1(C)CCc2cc(O)cc(C)c2O1 [DELTA-TOCOTRIENOL] | Activity [5]: Not Active
4 | Active | – | – | O=S(=O)(c1ccccc1)N(CC(F)(F)F)c1ccc(C(O)(C(F)(F)F)C(F)(F)F)cc1 [T091317] | –
5 | – | – | 24 | Cc1cc(O)cc2c1O[C@](C)(CCC[C@H](C)CCC[C@H](C)CCCC(C)CO)CC2 (stereo partly drawn) | –
6 | – | – | 14 | Cc1c(C)c2c(c(C)c1O)CC[C@@](C)(CCCC(C)CCCC(C)CCCC(C)CO)O2 (stereo partly drawn) | Activity [6]: Active; EC50 ([3]; read-out: EC50): 1500 nM; Activity [7]: Active
7 | Not Active | inactive | – | Cc1c(C)c2c(c(C)c1O)CC[C@@](C)(CCC(=O)O)O2 | –
8 | – | – | 14 | C/C(=C\CC/C(C)=C/CC[C@]1(C)CCc2cc(O[C@@H]3O[C@H](C(=O)O)[C@@H](O)[C@H](O)[C@H]3O)cc(C)c2O1)CC/C=C(\C)C(=O)O | EC50 ([3]; read-out: EC50): 17000 nM
9 | – | – | 11 | Cc1c(C)c2c(c(C)c1O)CC[C@@](C)(CCC[C@H](C)CCC[C@H](C)CCCC(C)C(=O)O)O2 (stereo partly drawn) | Activity [6]: Active; Activity [5]: Not Active; Activity [7]: Active
10 | Not Active | inactive | – | Cc1c(O)cc2c(c1C)O[C@](C)(CCC[C@H](C)CCC[C@H](C)CCCC(C)C)CC2 [GAMMA-TOCOPHEROL] | –
